# Tests used:
# [1] = target: GABA-A receptor; anion channel; test: Displacement of [3H]beta-CCE from GABA-A benzodiazepine receptor of rat cerebral cortex membranes; assay type: cell membranes, Membrane
# How it was run: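 Rat cerebral cortex membranes, washed in 50 mM Tris-HCl pH 7.4, stored at −20 °C for at least 24 h. 60 µg protein incubated 60 min at 0 °C with 0.4 nM [3H]-β-CCE (final) and test compound from 5×10^-10 to 10^-5 M. Nonspecific binding was defined with 1 µM unlabeled β-CCE. Bound ligand collected by GF/B filtration and counted by scintillation. Duplicates; IC50 from Hofstee analysis.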
# [2] = target: GABA-A receptor; anion channel; test: Displacement of [3H]flunitrazepam from GABA-A benzodiazepine receptor of rat cerebral cortex membrane; assay type: tissue-based
# How it was run: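 Rat cerebral cortex homogenised in ice-cold 50 mM Tris-HCl pH 7.4, washed by centrifugation, frozen at -20 °C ≥24 h. Filtration on glass fibre, scintillation counting, duplicates; IC50 by Hofstee analysis.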
# [3] = target: T1, GABA-A receptor; anion channel (Mus musculus) (UniProt Q8BHJ7+P26048+Q8QZW7+P50571+Q9R0Y8+P22723+A2AMW3+P62812+Q9JLF1+P26049+P22933+Q9D6F4+P63080+P27681+P16305); test: In vivo binding of [3H]flunitrazepam to GABA-A benzodiazepine receptor of mouse cortex after maximal Diazepam (10 mg/kg, 40 min); assay type: organism-based
# How it was run: (§1)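 Nonspecific in vivo binding. Diazepam 10 mg/kg was given to male Swiss mice 40 min before iv [3H]flunitrazepam (200 µCi/kg) and 60 min before decapitation. Cerebellum, cortex and hippocampus were homogenized in cold 50 mM Tris-HCl pH 7.4. Crude homogenate (12 mg wet tissue) was filtered on GF/B and counted, as pCi/mg wet tissue.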
# [4] = target: T1, GABA-A receptor; anion channel (Mus musculus); test: In vivo total binding of [3H]flunitrazepam (200uCi/kg, 20 min) to GABA-A benzodiazepine receptor of mouse cerebellum; assay type: organism-based
# How it was run: (§2)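 Male Swiss mice received [3H]flunitrazepam 200 µCi/kg in saline via tail vein, 20 min before decapitation. Cerebellum, cortex and hippocampus were dissected on ice and homogenized in ice-cold 50 mM Tris-HCl pH 7.4. Two 600-µL aliquots (12 mg wet tissue) were filtered on GF/B, washed twice and counted. Results given as pCi/mg wet tissue.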
# [5] = target: T1, GABA-A receptor; anion channel (Mus musculus); test: In vivo total binding of [3H]flunitrazepam (200uCi/kg, 20 min) to GABA-A benzodiazepine receptor of mouse cortex; assay type: organism-based; how it was run: as §2
# [6] = target: T1, GABA-A receptor; anion channel (Mus musculus); test: In vivo displacement of [3H]flunitrazepam to GABA-A benzodiazepine receptor of mouse cerebellum at 10 mg/kg, 10 min; assay type: organism-based; set-up: dose 10 mg/kg
# How it was run: (§3)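 Male Swiss mice received [3H]flunitrazepam 200 µCi/kg iv via tail vein. Test compound, 10 mg/kg suspended in Tween 80, was given 10 min later and 10 min before decapitation. Cerebellum, cortex and hippocampus were homogenized in cold 50 mM Tris-HCl pH 7.4. Crude homogenate (12 mg wet tissue) was filtered on GF/B and counted, as pCi/mg wet tissue.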
# [7] = target: T1, GABA-A receptor; anion channel (Mus musculus); test: In vivo total binding of [3H]flunitrazepam (200uCi/kg, 20 min) to GABA-A benzodiazepine receptor of mouse hippocampus; assay type: organism-based; how it was run: as §2
# [8] = target: T1, GABA-A receptor; anion channel (Mus musculus); test: In vivo binding of [3H]flunitrazepam to GABA-A benzodiazepine receptor of mouse hippocampus after maximal Diazepam (10 mg/kg, 40 min); assay type: organism-based; how it was run: as §1
# [9] = target: T1, GABA-A receptor; anion channel (Mus musculus); test: In vivo displacement of [3H]flunitrazepam to GABA-A benzodiazepine receptor of mouse hippocampus at 10 mg/kg, 10 min; assay type: organism-based; set-up: dose 10 mg/kg; how it was run: as §3
# [10] = target: T1, GABA-A receptor; anion channel (Mus musculus); test: In vivo binding of [3H]flunitrazepam to GABA-A benzodiazepine receptor of mouse cerebellum after maximal Diazepam (10mg/kg, 40 min); assay type: organism-based; how it was run: as §1
# [11] = target: T1, GABA-A receptor; anion channel (Mus musculus); test: In vivo displacement of [3H]flunitrazepam to GABA-A benzodiazepine receptor of mouse cortex at 10 mg/kg, 10 min; assay type: organism-based; set-up: dose 10 mg/kg; how it was run: as §3
Structure (SMILES),IC50 [1] [nM],IC50 [2] [nM],other results
O=C1Nc2ccccc2C(=O)N2Cc3[nH]c4ccccc4c3CC12 (stereo unspecified),> 100000,> 100000,–
O=C1Nc2ccccc2CN2Cc3[nH]c4ccccc4c3CC12 (stereo unspecified),> 100000,> 100000,–
CCOC(=O)C1=CC2c3ccccc3NC2C=N1 (stereo unspecified),6,2.5,–
CN1C(=O)CN=C(c2ccccc2F)c2cc([N+](=O)[O-])ccc21 [FLUNITRAZEPAM],8,3,–
O=C1Nc2ccccc2Cn2cc3nc4ccccc4c-3cc21,2000,6000,–
O=c1[nH]c2ccccc2c(=O)n2cc3nc4ccccc4c-3cc12,47,23,Binding [3]: 26.7 pCi mg-1; Total binding [4]: 71.2 pCi mg-1; Total binding [5]: 85 pCi mg-1; Total binding [6]: 78.8 pCi mg-1; Total binding [7]: 95.5 pCi mg-1; Binding [8]: 25.6 pCi mg-1; Total binding [9]: 96.8 pCi mg-1; Binding [10]: 24.1 pCi mg-1; Total binding [11]: 88 pCi mg-1

# From ChEMBL document CHEMBL1123789, “Synthesis of beta-carboline-benzodiazepine hybrid molecules: use of the known structural requirements for benzodiazepine and beta-carboline binding in designing a novel, high-affinity ligand for the benzodiazepine receptor” (J Med Chem, 1987)
